Source: ChEMBL document CHEMBL1154042, “2-Oxoamide inhibitors of phospholipase A2 activity and cellular arachidonate release based on dipeptides and pseudodipeptides” (Bioorg Med Chem, 2009)

Tests used:
[1] = target: T1, 85/88 kDa calcium-independent phospholipase A2 (Homo sapiens) (UniProt O60733); test: Inhibition of human group-6A iPLA2 at 0.091 mole fraction by mixed micellar assay
T1 sequence (whole entry): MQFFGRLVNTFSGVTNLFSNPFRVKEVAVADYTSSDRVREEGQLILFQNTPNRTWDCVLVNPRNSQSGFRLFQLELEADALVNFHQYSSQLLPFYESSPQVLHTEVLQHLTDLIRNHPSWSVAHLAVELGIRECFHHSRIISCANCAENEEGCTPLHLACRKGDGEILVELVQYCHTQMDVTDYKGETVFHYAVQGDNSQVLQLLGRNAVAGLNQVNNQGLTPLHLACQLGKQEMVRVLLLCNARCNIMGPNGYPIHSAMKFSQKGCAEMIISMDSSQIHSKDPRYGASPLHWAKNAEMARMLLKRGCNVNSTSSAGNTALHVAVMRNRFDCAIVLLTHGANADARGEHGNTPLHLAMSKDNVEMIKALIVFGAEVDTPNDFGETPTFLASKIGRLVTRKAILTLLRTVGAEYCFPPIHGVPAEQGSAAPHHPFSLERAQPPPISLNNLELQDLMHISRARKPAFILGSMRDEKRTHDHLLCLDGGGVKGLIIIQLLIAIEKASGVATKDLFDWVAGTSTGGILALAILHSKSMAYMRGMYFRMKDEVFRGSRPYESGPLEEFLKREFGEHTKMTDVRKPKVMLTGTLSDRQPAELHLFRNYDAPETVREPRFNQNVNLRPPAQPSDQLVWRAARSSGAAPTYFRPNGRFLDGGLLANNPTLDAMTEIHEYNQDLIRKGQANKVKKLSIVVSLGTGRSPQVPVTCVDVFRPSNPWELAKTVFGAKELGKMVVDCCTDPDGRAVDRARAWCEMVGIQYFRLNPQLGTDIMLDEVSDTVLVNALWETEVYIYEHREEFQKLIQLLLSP
Method in brief: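 Modified Dole assay, percent inhibition at 0.091 mole fraction inhibitor. Micelles were either 400 μM Triton X-100, 99 μM DPPC, 1.5 μM 14C-DPPC in 200 mM HEPES pH 7.0, 1 mM ATP, 2 mM DTT, 0.1 mg/ml BSA, or 400 μM Triton X-100, 98.3 μM PAPC, 1.7 μM 14C-PAPC in 100 mM HEPES pH 7.5, 2 mM ATP, 4 mM DTT.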

[2] = tested on: RAW264.7; test: Antiinflammatory activity in mouse RAW264.7 cells assessed as inhibition of Kdo2 lipid-A-stimulated arachidonic acid release at 25 uM for 1 hr; format: functional; conditions: for inhibition at 25 µM: RAW264.7, 1 h
Method in brief: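 RAW 264.7 macrophages plated at 2 × 10^6 cells per well and left to adhere overnight. Preincubated 30 min with 25 μM inhibitor, then stimulated with Kdo2-Lipid A. Supernatants collected 1 h later. AA extracted and measured by HPLC-MS, normalized to pmol AA per million cells via DNA quantitation.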

[3] = target: T2, Phospholipase A2 group V (Homo sapiens) (UniProt P39877); test: Inhibition of human group-5 sPLA2 at 0.091 mole fraction by mixed micellar assay
T2 sequence (whole entry): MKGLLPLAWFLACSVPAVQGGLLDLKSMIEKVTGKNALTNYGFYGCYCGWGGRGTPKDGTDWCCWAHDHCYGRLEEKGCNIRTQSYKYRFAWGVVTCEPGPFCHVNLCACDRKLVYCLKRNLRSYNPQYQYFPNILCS
Method in brief: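 Radiometric modified Dole assay screening at 0.091 mole fraction inhibitor, giving percent inhibition. Mixed micelles of 400 μM Triton X-100, 99 μM DPPC and 1.5 μM 14C-DPPC in 50 mM Tris pH 8.0 with 5 mM CaCl2.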

[4] = target: T3, Cytosolic phospholipase A2 (Homo sapiens) (UniProt P47712); test: Inhibition of human group-4A cPLA2 at 0.091 mole fraction by mixed micellar assay
T3 sequence (whole entry): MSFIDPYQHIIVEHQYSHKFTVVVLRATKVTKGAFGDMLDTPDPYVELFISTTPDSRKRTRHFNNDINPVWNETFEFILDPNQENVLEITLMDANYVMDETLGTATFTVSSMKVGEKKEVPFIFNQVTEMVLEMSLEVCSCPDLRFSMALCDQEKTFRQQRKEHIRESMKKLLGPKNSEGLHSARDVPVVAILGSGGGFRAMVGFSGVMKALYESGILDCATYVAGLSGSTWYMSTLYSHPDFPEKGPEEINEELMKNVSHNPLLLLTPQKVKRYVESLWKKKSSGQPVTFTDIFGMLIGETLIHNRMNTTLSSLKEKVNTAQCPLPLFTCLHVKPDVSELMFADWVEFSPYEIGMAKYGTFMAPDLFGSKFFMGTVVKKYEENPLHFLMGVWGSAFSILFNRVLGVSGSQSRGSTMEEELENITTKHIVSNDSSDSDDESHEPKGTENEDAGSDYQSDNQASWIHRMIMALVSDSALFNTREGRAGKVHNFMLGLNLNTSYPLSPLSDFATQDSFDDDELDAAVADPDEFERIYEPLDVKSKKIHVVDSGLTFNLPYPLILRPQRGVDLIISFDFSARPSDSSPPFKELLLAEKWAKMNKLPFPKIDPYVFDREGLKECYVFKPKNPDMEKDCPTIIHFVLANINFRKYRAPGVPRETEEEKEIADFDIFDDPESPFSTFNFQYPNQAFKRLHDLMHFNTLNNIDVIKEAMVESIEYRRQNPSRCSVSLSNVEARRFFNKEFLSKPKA
Method in brief: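 Modified Dole assay, single point at 0.091 mole fraction inhibitor. Mixed micelles: 400 μM Triton X-100, 97 μM PAPC, 1.8 μM 14C-PAPC, 3 μM PIP2. Buffer: 100 mM HEPES pH 7.5, 90 μM CaCl2, 2 mM DTT, 0.1 mg/ml BSA. Percent inhibition reported.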

[5] = tested on: RAW264.7; test: Antiinflammatory activity in mouse RAW264.7 cells assessed as inhibition of Kdo2 lipid-A-stimulated arachidonic acid release after 1 hr; format: functional, cell-based; conditions: RAW264.7, 1 h
Method in brief: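 RAW 264.7 macrophages grown in DMEM with 10% FBS, 2 mM glutamine, penicillin/streptomycin and non-essential amino acids at 37 °C, 5% CO2. Plated at 2 × 10^6 cells per well, adhered overnight. Inhibitor added 30 min before Kdo2-Lipid A, supernatants taken 1 h after stimulation. AA extracted and quantitated by HPLC-MS, normalized to pmol per million cells by DNA quantitation. IC50 = concentration giving half of the maximal inhibition seen.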

| Structure (SMILES) | inhibition [1] | inhibition at 25 µM [2] | inhibition [3] | inhibition [4] | also measured |
| --- | --- | --- | --- | --- | --- |
| CCCCCCCCCCCCCCC(=O)C(=O)N[C@H](C(=O)NCC(=O)OC(C)(C)C)C(C)C | > 90% | 30% | 78% | > 90% | – |
| CCCCCCCCCCCCCCC(=O)C(=O)N[C@H](/C=C/C(=O)O)CCCC | – | 16% | – | – | IC50 [5]: 25 µM |
| CCCCCCCCCCCCCCC(=O)C(=O)N[C@H](CCC(=O)O)CC(C)C | – | 6% | – | – | IC50 [5]: 25 µM |
| CCCCCCCCCCCCCCC(=O)C(=O)N[C@@H](CCCC)CCCC(=O)O | – | 30% | – | – | IC50 [5]: 7 µM |
| CCCCCCCCCCCCCCC(=O)C(=O)NCC(=O)OC | – | 68% | – | – | – |
| CCCCCCCCCCCCCCC(=O)C(=O)N[C@@H](CCCC)C(=O)NCC(=O)OC | > 90% | – | 65% | > 90% | – |
| CCCCCCCCCCCCCCC(=O)C(=O)NCCCC(=O)N(C)S(=O)(=O)c1ccc(C)cc1 | – | – | – | – | Activity [2]: Toxic |
| CCCCCCCCCCCCCCC(=O)C(=O)N[C@H](C(=O)NCC(=O)OC)C(C)C | < 25% | – | < 25% | 25% | – |
| CCCCCCCCCCCCCCC(=O)C(=O)N[C@H](/C=C/C(=O)OCC)CCCC | – | 11% | – | – | – |
| CCCCCCCCCCC(=O)C(=O)N[C@@H](CCCC)CCC(=O)O | – | 62% | – | – | IC50 [5]: 10 µM |
| CCCCCCCCCCCCCCC(=O)C(=O)NCCCC(=O)COCC | > 90% | – | – | > 90% | – |
| CCCCCCCCCCCCCC(=O)C(=O)N[C@@H](CCCC)CCCCC(=O)O | – | – | – | – | Activity [2]: Toxic |
| CCCCCCCCCCCCCCC(=O)C(=O)N[C@@H](CCCC)COCC(=O)OCC | > 90% | – | 81% | 52% | – |
| CCCCCCCCCCC(=O)C(=O)N[C@@H](CCC(=O)OC)COC(=O)NCCCCCCCC | – | – | – | – | Activity [2]: Toxic |
| CCCCCCCCCCCCCCC(=O)C(=O)N[C@@H](C)CCC(=O)OC(C)(C)C | – | – | – | – | Activity [2]: Toxic |
| CCCCCCCCCCCCCCC(=O)C(=O)N[C@@H](CCCC)COCC(=O)O | < 25% | – | < 25% | > 90% | IC50 [5]: 2 µM |

| Structure (SMILES) | inhibition [1] | inhibition at 25 µM [2] | inhibition [3] | inhibition [4] | also measured |
| --- | --- | --- | --- | --- | --- |
| CCCCCCCCCCCCCCC(=O)C(=O)NCCC(=O)OC(C)(C)C | – | – | – | – | Activity [2]: Toxic |
| CCCCCCCCCCCCCCC(=O)C(=O)N[C@@H](CCCC)CCC(=O)O | – | 30% | – | – | IC50 [5]: 25 µM |
| CCCCCCCCCCCCCCC(=O)C(=O)N[C@@H](CCCC)C(=O)NCC(=O)OCC | > 90% | – | 63% | 73% | – |
| CCCCCCCCCCCCCCC(=O)C(=O)N[C@H](/C=C/C(=O)OC)CCCC | – | – | – | – | Activity [2]: Toxic |
| CCCCCCCCCCCCCCC(=O)C(=O)NCCCCC(=O)OC(C)(C)C | – | 59% | – | – | – |
| CCCCCCCCCCCCCCC(=O)C(=O)N[C@@H](CCCC)C(=O)NCC(=O)O | < 25% | – | < 25% | > 90% | – |
| CCCCCCCCCCCCCCC(=O)C(=O)NCCCC(=O)OCC | – | – | – | – | Activity [2]: Toxic |
| CCCCCCCCCCCCCCC(=O)C(=O)N[C@@H](CCCC)COCC(=O)OC(C)(C)C | 81% | – | 57% | 44% | – |
| CCCCCCCCCCCCCCC(=O)C(=O)N[C@@H](CCCC)C(=O)NCC(=O)OC(C)(C)C | > 90% | – | 59% | 72% | – |
| CCCCCCCCCCCCCCC(=O)C(=O)N[C@@H](CCCC)CCC(=O)OC | – | – | – | – | Activity [2]: Toxic |
| CCCCCCCCCCCCCCC(=O)C(=O)N[C@H](/C=C/C=C/C(=O)O)CCCC | – | 74% | – | – | – |
| CCCCCCCCCCCCCCC(=O)C(=O)N[C@H](C(=O)NCC(=O)O)C(C)C | < 25% | – | < 25% | > 90% | – |
| CCCCCCCCCCC(=O)C(=O)N[C@@H](CCCC)C(=O)O | – | 79% | – | – | – |
| CCCCCCCCCCCCCCC(=O)C(=O)NCCCC(=O)O | – | 27% | – | – | IC50 [5]: 25 µM |
| CCCCCCCCCCCCCCC(=O)C(=O)NCCCC(=O)CO | < 25% | – | – | > 90% | – |
